12 molecules from ChEMBL document CHEMBL5356992, “New nitazoxanide derivatives: design, synthesis, biological evaluation, and molecular docking studies as antibacterial and antimycobacterial agents” (RSC Med Chem, 2023) can be followed below.

In brackets after ≈: the same amount, converted by molar mass. Bounds are passed on as bounds.

In one series the test system is RAW264.7. The experiment in a line: Cytotoxicity against mouse RAW264.7 cells at 25 ug/ml incubated for 48 hrs by MTT assay. It counts as toxicity, cell-based. As to conditions: raw264.7, 48 h, at 25 µg/mL. In a few lines:
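RAW 264.7 mouse macrophages were grown in RPMI with 10% FBS plus penicillin/streptomycin to 80–90% confluency. About 5000 cells/well were seeded on poly-L-lysine-coated plates and held 24 h at 37 °C, 5% CO2. Compound was added at 25 μg mL−1 for 48 h at 37 °C. MTT (0.5 mg mL−1) was added for 3 h, and formazan was read at 595 and 625 nm. Result is % inhibition.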

The subject of series [1] is Pseudomonas aeruginosa. The experiment in a line: Antibacterial activity against Pseudomonas aeruginosa ATCC 27853 by broth microdilution method. It counts as functional. In a few lines: (§1)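 CLSI broth microdilution on wild-type strains. E. coli ATCC 8739, P. aeruginosa ATCC 27853 and K. pneumoniae ATCC 10031 served as Gram-negatives. S. aureus ATCC 6538 and E. faecalis ATCC 19433 served as Gram-positives. H. pylori ATCC 700392 was tested as the […]. Ciprofloxacin was the reference drug. MIC is given in μM as the mean of three experiments.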
Background: In broth dilution the organism is exposed to a series of concentrations in liquid medium.

A further series deals with Helicobacter pylori. The experiment in a line: Antibacterial activity against Helicobacter pylori ATCC 700392 by broth microdilution method. It is filed as functional. In a few lines: as §1
Series [2] concerns Escherichia coli. The experiment in a line: Antibacterial activity against Escherichia coli ATCC 8739 by broth microdilution method. It is filed as functional. In outline:
as §1

In series [3] the test system is Enterococcus faecalis. The experiment in a line: Antibacterial activity against Enterococcus faecalis ATCC 19433 by broth microdilution method. It is filed as functional. In a few lines: as §1
The nature of series [4]: Selectivity index, ratio of cytotoxicity against mouse RAW264.7 cells to MIC for Mycobacterium tuberculosis H37Rv. It is filed as toxicity, cell-based. As to conditions: read-out: Selectivity Index. In a few lines:
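SI is cytotoxicity divided by the MABA MIC (μg mL⁻¹) against H37Rv. For cytotoxicity, RAW 264.7 cells were grown in RPMI with 10% FBS and penicillin/streptomycin. About 5000 cells per well were seeded on poly-L-lysine plates and held 24 h at 37 °C, 5% CO2. Compounds were added at 25 μg mL⁻¹ for 48 h, then MTT (0.5 mg mL⁻¹) for 3 h. Formazan was read at 595/625 nm and reported as % inhibition.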

For series [5], the system named is Mycobacterium tuberculosis. The experiment in a line: Antimycobacterial activity against Mycobacterium tuberculosis H37Rv incubated for 7 days by alamar blue assay. It is filed as functional. As to conditions: 168 h, time 7 day. In a few lines: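 Two-fold serial dilutions in 7H9-S, with growth and sterile controls, incubated at 37 °C for 7 days. Alamar Blue then added and incubated overnight. MIC is the lowest concentration preventing the blue-to-pink change. Means of three experiments.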
On the technique in general: The colour change of resazurin is a common sign of viable cells or microbes.

The subject of series [6] is Staphylococcus aureus. The experiment in a line: Antibacterial activity against Staphylococcus aureus ATCC 6538 by broth microdilution method. It counts as functional. In a few lines:
as §1

For series [7], the system named is Escherichia coli. The experiment in a line: Potency index, ratio of nitazoxanide MIC to test compound MIC for antibacterial activity against Escherichia coli ATCC 8739. It counts as functional.
Series [8] concerns Klebsiella pneumoniae. Description: Potency index, ratio of nitazoxanide MIC to test compound MIC for antibacterial activity against Klebsiella pneumoniae ATCC 10031. It is filed as functional.
In series [9] the test system is Klebsiella pneumoniae. Description: Antibacterial activity against Klebsiella pneumoniae ATCC 10031 by broth microdilution method. It is filed as functional. In outline:
as §1

The test system of series [10] is Pseudomonas aeruginosa. The experiment in a line: Potency index, ratio of nitazoxanide MIC to test compound MIC for antibacterial activity against Pseudomonas aeruginosa ATCC 27853. It counts as functional.
Series [11] has as its system Enterococcus faecalis. Description: Potency index, ratio of nitazoxanide MIC to test compound MIC for antibacterial activity against Enterococcus faecalis ATCC 19433. It counts as functional.
In series [12] the test system is Staphylococcus aureus. The experiment in a line: Potency index, ratio of nitazoxanide MIC to test compound MIC for antibacterial activity against Staphylococcus aureus ATCC 6538. It counts as functional.

A word on the MIC: it is the lowest concentration that inhibits growth of the organism. Read a low MIC as a more susceptible organism. The molecule `Cc1ccc(-c2cn(-c3ccc(C(=O)Nc4ncc([N+](=O)[O-])s4)c(O)c3)nn2)cc1` yielded a Cell growth inhibition in the series with RAW264.7 of 27.6%. Further, the MIC against Pseudomonas aeruginosa [1] is 303 µM (≈ 128 µg/mL); against Helicobacter pylori, 5.91 µM (≈ 2.5 µg/mL); in the series with Escherichia coli [2], 7.1 µM (≈ 3 µg/mL); with Enterococcus faecalis [3], 75.8 µM (≈ 32 µg/mL); in series [5] it was 25 µg/mL (≈ 59.2 µM); against Staphylococcus aureus [6] it was 1210 µM (≈ 512 µg/mL). In addition, the selectivity ratio in series [4] was 1.
Regarding `COC(=O)c1cn(-c2ccc(C(=O)Nc3ncc([N+](=O)[O-])s3)c(O)c2)nn1`, the Ratio in the series with Escherichia coli [7] is reported as 20; in the series with Klebsiella pneumoniae [8], “<=20”. Also, the MIC against Pseudomonas aeruginosa [1] is 15.4 µM (≈ 6 µg/mL); with Helicobacter pylori, 3.84 µM (≈ 1.5 µg/mL); in the series with Escherichia coli [2], 3.84 µM (≈ 1.5 µg/mL); against Klebsiella pneumoniae [9] it was 5.12 µM (≈ 2 µg/mL); in series [5] it was over 25 µg/mL; against Staphylococcus aureus [6], 10.2 µM (≈ 4 µg/mL).
For `O=C(Nc1ncc([N+](=O)[O-])s1)c1ccc(-n2cc(CN3C(=O)C(=O)c4cc(F)ccc43)nn2)cc1O`, the MIC in the series with Pseudomonas aeruginosa [1] is 7.85 µM (≈ 4 µg/mL); against Helicobacter pylori, 3.92 µM (≈ 2 µg/mL); in the series with Enterococcus faecalis [3], 4.9 µM (≈ 2.5 µg/mL); in series [5] it was over 25 µg/mL; against Staphylococcus aureus [6] it was 15.7 µM (≈ 8 µg/mL). In addition, the Ratio in the series with Pseudomonas aeruginosa [10] is recorded as over 50; in the series with Enterococcus faecalis [11], 25.
As for `O=C(Nc1ncc([N+](=O)[O-])s1)c1ccc(-n2cc(CN3CCCC3)nn2)cc1O`, the Ratio in the series on Staphylococcus aureus [12] is on record as 25; in the series with Pseudomonas aeruginosa [10] it was over 50. Further, the MIC was 7.22 µM (≈ 3 µg/mL) in the series with Pseudomonas aeruginosa [1]; 19.2 µM (≈ 8 µg/mL) in the series on Helicobacter pylori; 6.01 µM (≈ 2.5 µg/mL) in the series with Escherichia coli [2]; 12 µM (≈ 5 µg/mL) in the series with Klebsiella pneumoniae [9]; over 25 µg/mL in [5]; 3.61 µM (≈ 1.5 µg/mL) against Staphylococcus aureus [6].
As to `CN1CCN(Cc2cn(-c3ccc(C(=O)Nc4ncc([N+](=O)[O-])s4)c(O)c3)nn2)CC1`, the Ratio is 25 with Staphylococcus aureus [12] and “<=20” in the series with Klebsiella pneumoniae [8]. In addition, the MIC is 144 µM (≈ 64 µg/mL) against Pseudomonas aeruginosa [1]; 6.74 µM (≈ 3 µg/mL) with Helicobacter pylori; 8.99 µM (≈ 4 µg/mL) in the series on Klebsiella pneumoniae [9]; over 25 µg/mL in series [5]; 4.49 µM (≈ 2 µg/mL) against Staphylococcus aureus [6].
Take `O=C(O)c1cn(-c2ccc(C(=O)Nc3ncc([N+](=O)[O-])s3)c(O)c2)nn1`: the Cell growth inhibition with RAW264.7 was 27.5%. Moreover, the MIC against Pseudomonas aeruginosa [1] came to 10.6 µM (≈ 4 µg/mL); in the series with Helicobacter pylori it was 21.2 µM (≈ 8 µg/mL); with Escherichia coli [2], 6.64 µM (≈ 2.5 µg/mL); with Klebsiella pneumoniae [9], 15.9 µM (≈ 6 µg/mL); in series [5], 25 µg/mL (≈ 66.4 µM); with Staphylococcus aureus [6], 85 µM (≈ 32 µg/mL). For the same molecule, the selectivity ratio in [4] was determined as 1.
On to `O=C(Nc1ncc([N+](=O)[O-])s1)c1ccc(-n2cc(CN3C(=O)C(=O)c4cc(Br)ccc43)nn2)cc1O`, for which the results for the Ratio in the series on Staphylococcus aureus [12], with Klebsiella pneumoniae [8] and in the series with Pseudomonas aeruginosa [10] were 25, “<=20” and over 50, respectively. The MIC was 5.26 µM (≈ 3 µg/mL) against Pseudomonas aeruginosa [1]; 3.5 µM (≈ 2 µg/mL) against Helicobacter pylori; 21 µM (≈ 12 µg/mL) against Escherichia coli [2]; 8.76 µM (≈ 5 µg/mL) in the series with Enterococcus faecalis [3]; 4.38 µM (≈ 2.5 µg/mL) against Klebsiella pneumoniae [9]; over 25 µg/mL in series [5]. In the series with Staphylococcus aureus [6], this molecule showed an MIC of 0.87 µM (≈ 0.496 µg/mL).
For `O=C(Nc1ncc([N+](=O)[O-])s1)c1ccc(-n2cc(CN3CCCCC3)nn2)cc1O`, the MIC with Helicobacter pylori is 1.74 µM (≈ 0.747 µg/mL); against Escherichia coli [2] it was 74.5 µM (≈ 32 µg/mL); with Enterococcus faecalis [3] it was 27.9 µM (≈ 12 µg/mL); against Klebsiella pneumoniae [9], 1190 µM (≈ 512 µg/mL); in series [5], over 25 µg/mL; in the series with Staphylococcus aureus [6], 9.31 µM (≈ 4 µg/mL).
Turning to `O=C(Nc1ncc([N+](=O)[O-])s1)c1ccc(-n2cc(CN3C(=O)C(=O)c4cc(Cl)ccc43)nn2)cc1O`, the MIC in the series on Helicobacter pylori was 4.75 µM (≈ 2.5 µg/mL); in the series with Escherichia coli [2], 487 µM (≈ 256 µg/mL); against Klebsiella pneumoniae [9] it was 60.9 µM (≈ 32 µg/mL); in series [5], over 25 µg/mL.
Turning to `O=C(Nc1ncc([N+](=O)[O-])s1)c1ccc(-n2cc(CN3CCOCC3)nn2)cc1O`, the Ratio in the series with Staphylococcus aureus [12] stood at 25. In addition, the MIC with Pseudomonas aeruginosa [1] is 148 µM (≈ 64 µg/mL); in the series on Helicobacter pylori, 9.27 µM (≈ 4 µg/mL); with Escherichia coli [2], 1190 µM (≈ 512 µg/mL); against Klebsiella pneumoniae [9], 18.5 µM (≈ 8 µg/mL); in series [5], over 25 µg/mL; with Staphylococcus aureus [6] it was 6.95 µM (≈ 3 µg/mL).
In the case of `O=C(Nc1ncc([N+](=O)[O-])s1)c1ccc(-n2cc(CN3C(=O)C(=O)c4ccccc43)nn2)cc1O`, the MIC in the series with Pseudomonas aeruginosa [1] was 16.3 µM (≈ 8 µg/mL); against Helicobacter pylori, 130 µM (≈ 64 µg/mL); against Enterococcus faecalis [3] it was 4.06 µM (≈ 2 µg/mL); in [5], over 25 µg/mL; against Staphylococcus aureus [6] it was 32.5 µM (≈ 16 µg/mL). The Ratio with Enterococcus faecalis [11] was 25.
Consider `COc1ccc2c(c1)C(=O)C(=O)N2Cc1cn(-c2ccc(C(=O)Nc3ncc([N+](=O)[O-])s3)c(O)c2)nn1`, for which the MIC against Helicobacter pylori was 9.58 µM (≈ 5 µg/mL); in the series on Escherichia coli [2], 15.3 µM (≈ 8 µg/mL); in the series on Enterococcus faecalis [3], 184 µM (≈ 96 µg/mL); against Klebsiella pneumoniae [9], 491 µM (≈ 256 µg/mL); in [5], over 25 µg/mL; against Staphylococcus aureus [6], 92 µM (≈ 48 µg/mL).
